The results in this text go back to ChEMBL document CHEMBL1938337, “Discovery of novel, potent, and selective inhibitors of 3-phosphoinositide-dependent kinase (PDK1)” (J Med Chem, 2011).

Values after ≈ are worked out from the molar mass of the structure shown.

Data set [1] deals with T1, 3-phosphoinositide-dependent protein kinase 1 (Homo sapiens, UniProt O15530).
T1 sequence (O15530 whole entry): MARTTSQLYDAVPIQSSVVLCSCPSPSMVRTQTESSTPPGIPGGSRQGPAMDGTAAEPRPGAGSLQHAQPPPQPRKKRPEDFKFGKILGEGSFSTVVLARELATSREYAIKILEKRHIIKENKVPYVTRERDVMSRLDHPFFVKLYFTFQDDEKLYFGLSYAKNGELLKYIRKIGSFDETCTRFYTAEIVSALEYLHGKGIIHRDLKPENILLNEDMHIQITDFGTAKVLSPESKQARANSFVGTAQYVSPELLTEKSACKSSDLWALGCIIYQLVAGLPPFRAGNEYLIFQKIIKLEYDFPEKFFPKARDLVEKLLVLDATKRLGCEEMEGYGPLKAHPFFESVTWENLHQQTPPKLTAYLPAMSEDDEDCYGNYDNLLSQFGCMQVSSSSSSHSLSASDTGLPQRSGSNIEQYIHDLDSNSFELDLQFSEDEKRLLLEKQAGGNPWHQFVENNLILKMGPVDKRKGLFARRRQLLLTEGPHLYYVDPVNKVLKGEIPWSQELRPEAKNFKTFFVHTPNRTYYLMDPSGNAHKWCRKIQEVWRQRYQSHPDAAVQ
Nature of the data set: Inhibition of recombinant human His-tagged PDK1 catalytic domain using Ac-Sox-PKTFCGTPEYLAPEVRREPRILSEEEQEMFRDFDYIAD-NH2 as substrate by fluorescence-based spectrophotometry.

Data set [2] concerns the target Phosphatidylinositol 4,5-bisphosphate 3-kinase catalytic subunit alpha isoform (Mus musculus, UniProt P42337). Nature of the data set: Inhibition of mouse PI3Kalpha after 30 mins by fluorescence polarization assay. The essentials:
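Mouse PI3Kα 0.5 nM with 30 μM PIP₂, 5 mM MgCl₂, 200 μM ATP, 30 min at room temperature (~22 °C); stopped with 10 mM EDTA. Then 3 min with detector mix of 480 nM GST-Grp1 PH domain and 12 nM TAMRA-PIP₃. Fluorescence polarization read in 50 mM Hepes pH 7.4, 150 mM NaCl, 5 mM DTT, 0.05% CHAPS. Duplicate points, nonlinear regression fit.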
On the technique in general: In fluorescence polarisation assays a small probe gives low polarisation when free and higher when bound to something large.

The nature of data set [3]: Solubility of the compound at pH 6.5. It is filed as physicochemical. The conditions noted are these: buffer.
Data set [4] is described as follows: Passive permeability in canine kidney cells. In kind it is ADME, cell-based, Canis lupus familiaris. The conditions noted are these: dog; read-out: permeability.
Data set [5] can be described thus: Clearance in human liver microsomes. In kind it is ADME, Microsome. The conditions noted are these: read-out: CLH. In general terms: Liver microsomes are a subcellular fraction often used to study metabolism.
Data set [6] is described as follows: Inhibition of recombinant GST-tagged P70S6K using 5FAM-KRSRTRTDSYSAGQ-COOH as substrate by fluorescence based assay. The essentials:
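GST-tagged P70S6K (a.a. 1-421) at 5 nM, 50 μM ATP, 5 μM 5FAM-peptide. Product separated from substrate by charge (electrophoretic mobility shift, −2500/−500 V). Duplicates, nonlinear regression fit.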

The target in data set [7] is RAC-alpha serine/threonine-protein kinase (Homo sapiens, UniProt P31749). Nature of the data set: Inhibition of His-tagged AKT1 using 5FAM-GRPRTSSFAEGCONH2 as substrate by fluorescence based assay.
Sequence of RAC-alpha serine/threonine-protein kinase (P31749 whole entry, the tested form may be a part): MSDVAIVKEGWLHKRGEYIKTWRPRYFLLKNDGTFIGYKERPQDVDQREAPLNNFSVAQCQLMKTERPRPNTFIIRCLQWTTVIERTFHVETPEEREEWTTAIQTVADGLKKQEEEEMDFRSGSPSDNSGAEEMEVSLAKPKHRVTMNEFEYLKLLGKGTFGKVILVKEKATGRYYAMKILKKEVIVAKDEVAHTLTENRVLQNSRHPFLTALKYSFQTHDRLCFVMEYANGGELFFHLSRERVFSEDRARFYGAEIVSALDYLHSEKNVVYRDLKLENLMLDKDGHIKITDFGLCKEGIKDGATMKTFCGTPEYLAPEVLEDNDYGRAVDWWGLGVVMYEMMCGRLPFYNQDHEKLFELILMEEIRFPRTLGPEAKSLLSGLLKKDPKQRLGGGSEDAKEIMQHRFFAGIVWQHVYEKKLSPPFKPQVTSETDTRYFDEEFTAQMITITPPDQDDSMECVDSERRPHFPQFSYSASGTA
Data set [8] deals with Serine/threonine-protein kinase mTOR (Homo sapiens, UniProt P42345). Description: Inhibition of GST-tagged mTOR assessed as phosphorylation at Thr46 in GFP-4E-BP1 substrate by TR-FRET assay. The essentials: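 GST-tagged mTOR (aa 1360-2549) at 1 nM, with 0.4 μM GFP-4E-BP1 and 40 μM ATP. Buffer: 50 mM Hepes pH 7.4, 10 mM MgCl2, 1 mM EGTA, 0.01% Tween-20, at about 22 °C. A terbium anti-phospho-Thr46 antibody was added at the end, and the read-out was TR-FRET. Duplicate data fitted by nonlinear regression. Concentrations are final.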
On the technique in general: Time-resolved FRET reads energy transfer from a long-lived donor to a nearby acceptor.

The target in data set [9] is CYP3A4 (Homo sapiens, UniProt P08684). Nature of the data set: Inhibition of CYP3A4 at 3 uM. In kind it is ADME.
Sequence of CYP3A4 (P08684 whole entry): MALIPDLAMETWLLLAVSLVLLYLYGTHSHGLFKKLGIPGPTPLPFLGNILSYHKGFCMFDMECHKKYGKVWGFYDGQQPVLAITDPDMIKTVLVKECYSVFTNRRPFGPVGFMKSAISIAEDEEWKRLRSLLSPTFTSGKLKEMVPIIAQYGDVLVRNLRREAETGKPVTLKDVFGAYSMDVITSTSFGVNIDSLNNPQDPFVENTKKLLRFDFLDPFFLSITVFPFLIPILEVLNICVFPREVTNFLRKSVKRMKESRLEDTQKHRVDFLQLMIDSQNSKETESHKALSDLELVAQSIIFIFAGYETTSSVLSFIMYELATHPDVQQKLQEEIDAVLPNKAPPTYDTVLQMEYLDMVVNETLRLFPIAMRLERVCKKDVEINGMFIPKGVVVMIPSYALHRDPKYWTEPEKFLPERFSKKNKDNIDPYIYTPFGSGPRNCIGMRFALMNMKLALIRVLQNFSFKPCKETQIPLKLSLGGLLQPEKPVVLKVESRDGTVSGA
Data set [10] deals with CYP3A4 (Homo sapiens). Description: Inhibition of CYP3A4 at 3 uM.
The test system of data set [11] is CYP3A4 (Homo sapiens). Description: Inhibition of CYP3A4 at 3 uM. This is another data set of the same source.
The test system of data set [12] is CYP3A4 (Homo sapiens). Description: Inhibition of CYP3A4 at 3 uM. The source holds these as a separate data set.

Sequence of Phosphatidylinositol 4,5-bisphosphate 3-kinase catalytic subunit alpha isoform (P42337 whole entry, the tested form may be a part, canonical isoform): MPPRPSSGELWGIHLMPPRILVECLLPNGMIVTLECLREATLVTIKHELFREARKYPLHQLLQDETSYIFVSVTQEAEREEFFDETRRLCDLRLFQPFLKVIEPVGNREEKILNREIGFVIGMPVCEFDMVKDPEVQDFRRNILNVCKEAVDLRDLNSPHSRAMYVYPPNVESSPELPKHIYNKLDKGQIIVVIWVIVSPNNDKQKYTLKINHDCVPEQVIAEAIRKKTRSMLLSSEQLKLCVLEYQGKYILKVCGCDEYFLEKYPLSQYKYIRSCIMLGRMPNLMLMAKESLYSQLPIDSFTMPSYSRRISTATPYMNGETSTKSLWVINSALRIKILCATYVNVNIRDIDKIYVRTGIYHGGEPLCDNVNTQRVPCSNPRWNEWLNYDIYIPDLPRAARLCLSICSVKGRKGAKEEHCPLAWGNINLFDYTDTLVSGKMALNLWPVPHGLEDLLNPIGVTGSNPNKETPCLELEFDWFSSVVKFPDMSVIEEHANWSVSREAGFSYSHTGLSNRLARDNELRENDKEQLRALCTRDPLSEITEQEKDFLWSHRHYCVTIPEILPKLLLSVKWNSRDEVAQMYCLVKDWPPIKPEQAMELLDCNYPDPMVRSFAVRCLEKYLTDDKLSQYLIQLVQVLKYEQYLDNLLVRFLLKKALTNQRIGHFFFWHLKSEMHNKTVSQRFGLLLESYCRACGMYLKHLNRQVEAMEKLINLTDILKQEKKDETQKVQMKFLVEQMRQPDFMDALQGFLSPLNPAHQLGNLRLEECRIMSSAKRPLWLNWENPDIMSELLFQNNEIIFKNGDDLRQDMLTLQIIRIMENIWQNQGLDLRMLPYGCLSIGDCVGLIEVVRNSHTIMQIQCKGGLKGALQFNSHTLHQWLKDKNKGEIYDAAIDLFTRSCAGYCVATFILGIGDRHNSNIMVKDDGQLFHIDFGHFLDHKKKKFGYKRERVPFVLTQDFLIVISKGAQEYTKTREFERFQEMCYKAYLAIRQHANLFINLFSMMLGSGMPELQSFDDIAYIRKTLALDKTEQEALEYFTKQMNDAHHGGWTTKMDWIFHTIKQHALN

One may read the Ki as a dissociation constant, usually derived from enzyme kinetics or from competition with a known ligand. For orientation: solubility means the concentration that dissolves in the medium under given conditions. Low readings indicate a poorly soluble substance, high ones a readily soluble substance. Regarding `CC(C)n1cc(C(=O)c2cncc(N[C@@H]3CCN[C@@H]3c3ccc(F)cc3)n2)c2c(N)ncnc21`, the Ki is 1 nM in [1]; 150 nM in data set [2]; 120 nM in data set [6]; 100 nM in [7]; 2100 nM in data set [8]. This compound had a solubility in [3] of 520 µM (≈ 239 µg/mL). The Papp in data set [4] is 5 ×10⁻⁶ cm/s. Also, the microsomal CLint in [5] stood at 92 µL/min/mg.

For the compound `CC(C)n1cc(C(=O)c2cncc(N[C@@H]3COC[C@@H]3c3ccc(F)cc3)n2)c2c(N)ncnc21`, the Ki in [2] was found to be 570 nM; in data set [6], 170 nM; in [7], 260 nM; in [8], 500 nM. This compound also yielded a solubility in data set [3] of 23 µM (≈ 10.6 µg/mL). In addition, the Papp in data set [4] was 13 ×10⁻⁶ cm/s. In addition, the microsomal CLint in data set [5] was 160 µL/min/mg.

For `CC(C)n1cc(C(=O)c2cncc(N[C@@H]3CCC[C@@H]3c3ccc(F)cc3)n2)c2c(N)ncnc21`, the Ki was 0.6 nM in data set [1]; 320 nM in [2]; 230 nM in data set [6]; 210 nM in [7]; 3900 nM in data set [8]. Besides, in data set [3], the solubility amounted to 6 µM (≈ 2.76 µg/mL). Further, the Papp in [4] came out at 6 ×10⁻⁶ cm/s. Moreover, the microsomal CLint in [5] turned out to be 160 µL/min/mg.

With `CNc1cncc(C(=O)c2cn(C(C)C)c3ncnc(N)c23)n1`, the Ki in data set [1] was found to be 100 nM.

For the compound `CC(C)n1cc(C(=O)c2cncc(NCCc3cccnc3)n2)c2c(N)ncnc21`, the Ki in [2] stood at 250 nM.

With `CC(C)n1cc(C(=O)c2cncc(N(C)[C@@H]3CCC[C@@H]3c3ccc(F)cc3)n2)c2c(N)ncnc21`, the results for the Ki in [1] and in data set [2] were 0.9 nM and 650 nM, respectively.

A word on the inhibition: it is the percentage by which the read-out fell short of the control. Low values mean a weak effect, high ones a strong effect. With `CC(C)n1cc(C(=O)c2cncc(N[C@@H]3CNC[C@@H]3c3ccc(F)cc3)n2)c2c(N)ncnc21`, the Ki came to 2.5 nM in [1]; 370 nM in [2]; 11 nM in [6]; 10 nM in data set [7]; 1100 nM in data set [8]. For the same compound, the inhibition at 3 µM in [9], in data set [10], in [11] and in data set [12] was 27% throughout. This compound showed a solubility in data set [3] of 480 µM (≈ 221 µg/mL). The Papp in data set [4] is 2 ×10⁻⁶ cm/s. Moreover, the microsomal CLint in [5] is 59 µL/min/mg.

On to `CC(C)n1cc(C(=O)c2cncc(N[C@@H]3CCC[C@@H]3c3ccccc3)n2)c2c(N)ncnc21`, for which the Ki in data set [1] turned out to be 2 nM; in [2], 130 nM.

Turning to `CC(C)n1cc(C(=O)c2cncc(N[C@@H]3CCO[C@@H]3c3ccc(F)cc3)n2)c2c(N)ncnc21`, the Ki in data set [1] is 1.3 nM; in [2] it was 430 nM; in data set [6], 61 nM; in data set [7], 230 nM; in data set [8], 3900 nM. In [3], the solubility stood at 120 µM (≈ 55.4 µg/mL). In data set [4], the Papp is 13 ×10⁻⁶ cm/s. In [5], the microsomal CLint came out at 220 µL/min/mg.
